Values after ≈ are worked out from the molar mass of the structure shown.
Assays:
Type in all cases: functional, cell-based
MCF7 = experiment: Antitumor activity against human MCF7 cells
Summary of the method: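 Human MCF-7 breast carcinoma cells treated in vitro across a range of drug concentrations. Surviving fraction plotted against concentration to give survival curves. IC50 (µg/ml), the dose that reduces survival to 50%, read from these curves. Doxorubicin served as reference drug.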

HeLa = experiment: Antitumor activity against human HeLa cells
Summary of the method: (§1)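 In vitro cytotoxicity against human carcinoma cell lines. Surviving fraction was plotted against drug concentration to give survival curves. IC50 was read from these curves as the dose reducing survival to 50%, in µg/ml.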

HCT-116 = experiment: Antitumor activity against human HCT116 cells; summary of the method: as §1
HepG2 = experiment: Antitumor activity against human HepG2 cells; summary of the method: as §1
[1] = Homo sapiens, MCF7, read-out: IC50

Row | Structure (SMILES) | IC50 (MCF7; [1]) [µg/mL] | IC50 (HeLa) [µg/mL] | IC50 (HCT-116) [µg/mL] | IC50 (HepG2) [µg/mL] | IC50 (MCF7; mcf7)
1 | CCC1(C)C/C(=N\NC(N)=O)c2c(c(OC)c3occc3c2OC)O1 (stereo not drawn) | 13.9 (≈ 40 µM) |  |  |  | 
2 | COc1c2c(c(OC)c3occc13)OC1(CCCCC1)C/C2=N\NC(N)=O | 10.6 (≈ 28.4 µM) | 4.19 (≈ 11.2 µM) | 4.04 (≈ 10.8 µM) | 8.61 (≈ 23.1 µM) | 
3 | COc1c2occc2c(OC)c2c(C=C(C)N3CCCC3)c(C#N)c(=N)oc12 | 8.61 (≈ 22.7 µM) | 5.11 (≈ 13.5 µM) | 4.8 (≈ 12.7 µM) | 10.9 (≈ 28.7 µM) | 
4 | COc1c2c(c(OC)c3occc13)OC(C)(C)c1[se]nnc1-2 | 15.8 (≈ 43.3 µM) | 4.35 (≈ 11.9 µM) | 4.65 (≈ 12.7 µM) | 15.9 (≈ 43.5 µM) | 
5 | COc1c2c(c(OC)c3occc13)OC1(CCCCC1)c1[se]nnc1-2 | 15 (≈ 37 µM) | 5.57 (≈ 13.7 µM) | 4.19 (≈ 10.3 µM) | 9.53 (≈ 23.5 µM) | 
6 | COc1c2c(cc3occc13)OC1(CCCCC1)c1snnc1-2 | 15.9 (≈ 48.4 µM) |  |  |  | 
7 | COc1c(C(/C=C(\C)N2CCCC2)=C2C(=O)c3ccccc3C2=O)c(O)c(OC)c2occc12 | 13.2 (≈ 28.7 µM) |  |  |  | 
8 | COc1cccc2c1C(=O)c1c(O)c3c(c(O)c1C2=O)C[C@@](O)(C(=O)CO)C[C@@H]3O[C@H]1C[C@H](N)[C@H](O)[C@H](C)O1 [DOXORUBICIN] |  | 4.19 (≈ 7.71 µM) | 3.73 (≈ 6.86 µM) | 3.73 (≈ 6.86 µM) | 
9 | COc1c2c(cc3occc13)OC1(CCCCC1)c1[se]nnc1-2 | 16.5 (≈ 44 µM) | 7.24 (≈ 19.3 µM) | 3.89 (≈ 10.4 µM) | 14.6 (≈ 38.9 µM) | 
10 | COc1c2c(c(OC)c3occc13)OC1(CCCCC1)c1snnc1-2 | 14.9 (≈ 41.6 µM) |  |  |  | 
11 | COc1c2occc2c(OC)c2c(C=C(C)N3CCCCC3)c(C#N)c(=N)oc12 |  | 4.8 (≈ 12.2 µM) | 4.34 (≈ 11 µM) | 8.46 (≈ 21.5 µM) | Not Active
12 | COc1c2c(cc3occc13)OC1(CCCCC1)C/C2=N\NC(N)=O | 14 (≈ 40.8 µM) |  |  |  | 
13 | COc1c2c(cc3occc13)OC(C)(C)c1[se]nnc1-2 | 5.56 (≈ 16.6 µM) | 6.02 (≈ 18 µM) | 4.8 (≈ 14.3 µM) | 11.5 (≈ 34.3 µM) | 
14 | COc1c2c(cc3occc13)OC(C)(C)C/C2=N\NC(N)=O | 10.9 (≈ 35.9 µM) |  |  |  | 
15 | COc1c2c(c(OC)c3occc13)OC(C)(C)C/C2=N\NC(N)=O | 20.8 (≈ 62.4 µM) |  |  |  | 
16 | COc1c(C(/C=C(\C)N2CCCC2)=C2C(=O)c3ccccc3C2=O)c(O)cc2occc12 | 15.5 (≈ 36.1 µM) |  |  |  | 
17 | CCC1(C)Oc2c(c(OC)c3ccoc3c2OC)-c2nn[se]c21 (stereo not drawn) | 12.7 (≈ 33.5 µM) | 6.02 (≈ 15.9 µM) | 8.92 (≈ 23.5 µM) | 9.53 (≈ 25.1 µM) | 
